The list is not random: actives were taken first. Their share in the collection is about 1.6%.
PHOSPHO1 inh = PHOSPHO1 (human) inhibition; Q8TCT1; recombinant PHOSPHO1, absorbance phosphatase assay; inhibition, % at 13.3 µM; 1.1% of 290,000 active; AID 1565; in the data active = inhibition above about 60%
Target sequence (Q8TCT1 whole entry, looked up): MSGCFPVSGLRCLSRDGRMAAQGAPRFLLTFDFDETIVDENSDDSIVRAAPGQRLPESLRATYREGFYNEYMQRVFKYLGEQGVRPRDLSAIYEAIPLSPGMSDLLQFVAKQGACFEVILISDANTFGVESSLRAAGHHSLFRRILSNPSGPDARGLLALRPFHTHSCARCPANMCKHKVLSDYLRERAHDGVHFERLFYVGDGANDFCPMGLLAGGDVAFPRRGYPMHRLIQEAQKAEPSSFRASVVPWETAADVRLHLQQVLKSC
ABCB1 inh = inhibitors of human ABCB1 transporter, ABCG2 counter-screen; P08183; CCRF-Adr cells, JC-1 efflux, flow cytometry; inhibition, % at 6.6 µM; 0.067% of 190,000 active; AID 1326; in the data active = inhibition above about 40%;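 note: 0% = vehicle and 100% = reference inhibitor; higher value means more JC-1 retained so stronger ABCB1 efflux block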
ABCG2 block = inhibitors of human ABCG2 transporter, ABCB1 counter-screen; Q9UNQ0; inhibition, % at 6.6 µM; IgMXP3 cells, JC-1 efflux, flow cytometry; 0.1% of 190,000 active; AID 1325;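 active = inhibition above 80%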;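 note: 0% = DMSO and 100% = nicardipine control wells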
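Measure – % inhibition of efflux relative to nicardipine and DMSO · Test system – ABCG2 IgMXP3 and barcoded ABCB1 CCRF-Adr cell mix · Control set – nicardipine as high control, DMSO as low control · Compound – one concentration, 6.6 µM final · Signal – flow cytometry of retained JC-1 fluorescence · Timing – 10 min exposure at 25 °C with rotation, no wash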
NCF1 inh = blocks human p47phox regulatory protein of NADPH oxidases | p47phox/p22phox peptide binding, fluorescence polarization, 2 h | 0.53% of 220,000 active | P14598 | inhibition, % at 24.7 µM;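 active = inhibition above about 30%, limit read from the data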;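 note: 0% = p47phox with labelled peptide and 100% = labelled peptide alone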
Target sequence (P14598 whole entry, looked up): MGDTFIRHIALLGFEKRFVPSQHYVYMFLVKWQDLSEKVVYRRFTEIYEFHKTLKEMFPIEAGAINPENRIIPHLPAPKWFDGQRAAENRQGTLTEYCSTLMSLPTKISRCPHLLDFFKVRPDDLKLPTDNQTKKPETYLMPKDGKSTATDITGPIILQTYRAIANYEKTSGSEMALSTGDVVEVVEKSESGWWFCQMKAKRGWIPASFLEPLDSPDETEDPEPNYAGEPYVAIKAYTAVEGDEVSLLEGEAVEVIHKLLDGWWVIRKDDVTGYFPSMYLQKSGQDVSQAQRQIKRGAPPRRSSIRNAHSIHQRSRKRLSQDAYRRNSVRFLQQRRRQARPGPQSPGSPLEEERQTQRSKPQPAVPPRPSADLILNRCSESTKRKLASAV
PKD1 kinase inh = blocks activity of human protein kinase D1 | AID 797 | Q15139 | 0.056% of 200,000 active | PKD1 kinase fluorescence polarization assay | inhibition, % (no concentration beside the values); in the data active = inhibition above about 50%
HSV replic up = HSV replication enhancement. HSV replication augmentation in cells, fold increase. maximum fold increase. 0.005% of 220,000 active; in the data active = maximum fold increase above about 1.5; inconclusive = no clear call, values can overlap the other calls; tested in PC3 cells
* hit, by the source's call; i = inactive; ? = inconclusive; nt = no result shown.

SMILES	PHOSPHO1 inh	ABCB1 inh	ABCG2 block	NCF1 inh	PKD1 kinase inh	HSV replic up
COc1ccc(C(=O)N2CC3(C)CC2CC(C)(C)C3)cc1 (stereo not drawn)	6.9	0.6	4.6	56.2*	2.7	i
O=C1CC(c2ccco2)Sc2nc3ccccc3n21 (stereo not drawn)	105.5*	0.2	1.5	-13.6	-5.6	i
Cc1nc(NC(=O)/C=C/c2ccccc2)sc1C(=O)Nc1ccc(Cl)cc1	64.6*	-0.4	-1.4	-5.7	6.3	i
Nn1cc(-c2ccccc2)nc1SCC(=O)NCCN1C(=O)CSC1=O	81.6*	1.3	3.7	-13.6	-7.8	i
O=C(Nc1ccc2ccccc2c1)[C@@H]1C[C@H]1[C@@H](NP(=O)(c1ccccc1)c1ccccc1)c1ccccc1	-6.3	3.5	8.4	-17.4	-1.9	i
CCOC(=O)c1c(NC(=O)c2noc3c2CCCC3)sc(C)c1C	92.3*	0.3	40.7	-5.5	11.5	i
O=C(Nc1ccccc1Cc1ccccc1)c1ccncc1	25.0	nt	nt	nt	nt	nt
CCOC(=O)C1=C(C)NC(=O)C1CC(=O)O (stereo not drawn)	0.3	0.1	1.0	0.1	12.1	i
Cc1noc(C)c1COC(=O)c1ccc2c(c1)S(=O)(=O)c1ccccc1C2=O	81.7*	0.8	2.8	-16.5	8.8	i
Nc1ncc(Br)cc1S(=O)(=O)NC1CCCCC1	72.5*	nt	nt	nt	nt	nt
COc1cccc(/C=C/C(=O)Nc2cccc(C(C)=O)c2)c1OC	15.5	-1.4	-3.4	-8.8	-1.4	i
COc1ccc(NS(=O)(=O)c2cc3c4c(c2)C(C)C(=O)N4CCC3)cc1 (stereo not drawn)	41.2	nt	nt	nt	nt	nt
C=CCn1c(CNC(=O)c2cccs2)nnc1SCC(=O)Nc1ccc(C(=O)O)cc1	90.4*	0.5	1.1	6.2	0.6	i
Cc1nc2ccccc2n2c(O)c(CC(=O)O)cc12	3.5	-0.2	-7.7	34.9*	7.4	i
NC1=NC(c2ccc(F)cc2)n2c(nc3ccccc32)N1 (stereo not drawn)	-16.0	-0.3	7.9	-8.6	-4.8	i
Cc1nc(NC(=O)c2ccccc2)sc1-c1csc(NCCc2ccccc2)n1	62.2*	-0.1	0.6	-37.2	10.6	i
COc1ccc(Cl)cc1Nc1nc(-c2sc(NC(=O)C(C)(C)C)nc2C)cs1	101.1*	-0.1	-0.2	-26.6	11.8	i
O=C(CN(c1ccccc1)S(=O)(=O)c1ccccc1)NCCSCc1ccco1	71.7*	1.9	4.2	-12.0	4.6	i
CCCOc1ccc(CNCCCOCC)cc1OC	-6.7	0.5	6.8	nt	0.0	i
COc1cc2c(cc1OC)C(c1ccc(-c3cc(Cl)ccc3Cl)o1)=NCC2	17.9	1.8	8.8	50.8*	6.8	i
CCn1c(C)cc(/C=C2\NC(=O)N(CC(=O)Nc3cccc(C)c3)C2=O)c1C	45.2	0.2	0.6	6.3	-16.0	i
CCOC(=O)c1sc(NC(=O)/C=C/c2cnn(CC)c2C)c(C(=O)OCC)c1C	69.6*	8.0	25.4	8.6	6.7	i
Cc1ccc(/C=c2\sc3nc(-c4ccccc4Br)nn3c2=O)o1	-27.1	-0.6	4.0	-112.3	-5.6	nt
COC(=O)c1cccc(NC(=O)CCNC(=O)c2ccc([N+](=O)[O-])cc2)c1	-5.1	0.2	0.6	0.2	5.5	i
CN1CCN(C(=O)Nc2ccccc2)CC1	62.9*	0.3	1.9	11.5	0.5	i
SMILES	PHOSPHO1 inh	ABCB1 inh	ABCG2 block	NCF1 inh	PKD1 kinase inh	HSV replic up
Clc1ccc(Sc2oc(/C=N/n3cnnc3)cc2Br)cc1	84.3*	-1.0	5.2	-13.8	-7.4	i
O=S(=O)(NCc1cccnc1)c1ccc(Cl)c2ccccc12	16.1	nt	nt	nt	nt	nt
CCCCn1c(N)c(N(Cc2ccccc2OC)C(=O)C(C)Oc2ccc(Cl)cc2)c(=O)[nH]c1=O (stereo not drawn)	62.6*	nt	nt	nt	nt	nt
CN1CCN(C(=O)C(N)Cc2ccccc2)CC1 (stereo not drawn)	62.9*	1.6	5.3	-9.1	-6.1	i
O=C(/C=C/c1ccc(Cl)cc1)N(Cc1cccs1)C1CCS(=O)(=O)C1 (stereo not drawn)	46.0	nt	nt	-6.4	nt	i
CCOC(=O)c1cnc2ccc(C)cc2c1NCCO	-16.7	-0.3	0.5	42.9*	-7.4	i
C=CCC1(CC=C)CCCN1C(=O)c1cc(COc2cncc(Cl)c2)on1	65.8*	nt	nt	nt	nt	nt
O=C(COc1ccc(Cl)cc1Cl)NNC(=S)Nc1ccc(F)cc1	71.1*	1.8	23.0	-9.0	-3.4	i
Cc1nnc(NC(=O)c2ccccc2F)s1	-3.3	0.0	3.0	9.9	2.5	i
CCOC(=O)c1c(NC(C)=O)sc2c1CCC(C=O)=C2Sc1ccccc1	90.9*	1.2	6.4	-18.9	-4.5	i
COc1ccc(OC)c(Nc2nc(-c3sc(NC(=O)C(C)(C)C)nc3C)cs2)c1	57.3	1.4	4.3	-13.7	0.1	i
Cc1ccc(CNC(=O)CCc2c(C)nc3c(c(C)nn3-c3ccc(C)cc3)c2C)cc1	3.8	1.7	7.2	0.5	3.8	nt
CC(C)CC(=O)Nc1ccc(C(=O)NNC(=S)NC(=O)C2CCCCC2)cc1	93.0*	0.8	4.0	-9.3	5.9	i
CNc1ccc(S(=O)(=O)NC)cc1[N+](=O)[O-]	16.6	0.6	5.5	1.9	5.3	i
Cc1nc2cc3ccccc3cc2c(=O)[nH]1	31.5	0.1	0.5	-6.1	-1.1	i
COC(=O)c1ccc(-n2c(C)cc(C(=O)CSc3cccc[n+]3[O-])c2C)cc1	35.7	-0.2	3.8	-7.3	-4.7	i
CC(C)(C)NC(=O)Cn1nnc(-c2ccc(OCc3c(F)cccc3Cl)cc2)n1	39.0	nt	nt	nt	nt	nt
CCOc1ccccc1Nc1nc(-c2sc(NC(=O)c3cccc(Cl)c3)nc2C)cs1	53.4	-0.5	-1.5	-8.9	-14.3	i
Cc1ccc(/C(C#N)=C\c2ccc(N3CCOCC3)o2)cc1	62.4*	0.3	1.5	-26.4	-10.1	i
O=C(Nc1ccn(Cc2ccc(Cl)cc2)n1)c1ccccc1	-21.6	1.4	24.7	-1.6	0.2	i
Cc1onc(C(=O)Nc2cccnc2Cl)c1[N+](=O)[O-]	17.9	-0.7	-3.2	15.1	-1.0	i
CNC(=O)CCc1[nH]c2ccccc2c1Sc1ccccc1	-9.8	1.9	30.2	33.5*	7.8	i
Cc1cc(C(=O)Nc2ccccc2Cc2ccccc2)no1	65.8*	nt	nt	nt	nt	nt
O=C(NC(Cc1ccccc1)c1nc2ccccc2[nH]1)C1CC(=O)N(c2ccc3c(c2)OCCO3)C1 (stereo not drawn)	95.8*	0.6	1.0	-22.0	-0.2	i
NC(=O)NCCc1ccccc1	4.0	nt	nt	nt	nt	nt
CCOc1cccc(C(=O)Nc2nnc(-c3ccco3)s2)c1	76.1*	1.9	37.0	-21.8	0.5	i
CC(NC(=O)Cc1ccccc1)c1nc2ccccc2[nH]1 (stereo not drawn)	-3.9	0.0	0.7	0.7	0.1	i
CCOC(=O)/C(C#N)=C/C=C1\C=Cc2ccccc2N1CC	21.5	4.5	5.4	124.5*	5.9	?
Cc1cc(NC(c2cccnc2)c2ccc3cccnc3c2O)no1 (stereo not drawn)	21.4	-0.1	-0.1	-6.3	2.3	i

Screening results (PubChem)
